This note sets out measurements from PMC7704867 (Biochimica et biophysica acta. Biomembranes, 2020).

Ends that are not written are not given here. Peptide text beside a SMILES is read from it. * marks the point of attachment. DOTA = O=C(O)CN1CCN(CC(=O)O)CCN(CC(=O)*)CCN(CC(=O)O)CC1

The target of assay [1] is 15N-S100A10-AnxA2Nter fusion protein (Homo sapiens, UniProt P60903). The format is binding.
The target in the next assay is Ac-^15N-F454G458G461-SW. Briefly: NMR titration.
The next assay concerns AnxA2. The format is binding, human. Conditions: 60 μM peptide, up to molar ratio 1:1, 1H-15N HSQC, 25°C, pH 5.5. The method, boiled down: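 Recombinant human AnxA2 (C-terminal thrombin site and His tag, expressed in E. coli C41(DE3)) titrated up to 1:1 molar ratio into uniformly 15N-labelled 12-residue CEACAM1-SF peptide (Trx-SMT3 fusion grown in M9/15NH4Cl, Ulp1-cleaved, HPLC-purified) at 60 μM. Buffer: 50 mM NaAc-d3, 2 mM DTT, 5% D2O. 1H-15N HSQC at 700 MHz with cryoprobe; chemical shift perturbations monitored.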

Assay [2] deals with S100A10-AnxA2Nter fusion protein [S100A10(1–92)-ENLYFQGD linker-AnxA2 peptide (1–13)]. The assay can be described thus: NMR titration.

By Kd is commonly meant the concentration at which binding is half-saturated. By stoichiometry N is commonly meant the number of molecules, sites or subunits per partner or assembly.

`CC(=O)N[C@@H](CS)C(=O)N[C@@H](Cc1ccccc1)C(=O)N[C@@H](CC(C)C)C(=O)N[C@@H](Cc1c[nH]cn1)C(=O)N[C@@H](Cc1ccccc1)C(=O)NCC(=O)N[C@@H](CCCCN)C(=O)N[C@H](C(=O)NCC(=O)N[C@@H](CO)C(=O)N[C@@H](CO)C(=O)NCC(=O)N1CCC[C@H]1C(=O)N[C@@H](CC(C)C)C(=O)N[C@@H](CCC(N)=O)C(=O)O)[C@@H](C)O` [Ac-SW] (Ac-CFLHFGKTGSSGPLQ-OH) returned a Kd in assay [1] of 880 ± 100 µM.

As to `CC(=O)N[C@@H](CS)C(=O)N[C@@H](Cc1ccccc1)C(=O)N[C@@H](CC(C)C)C(=O)N[C@@H](Cc1c[nH]cn1)C(=O)N[C@@H](Cc1ccccc1)C(=O)NCC(=O)N[C@@H](CCCCN)C(=O)N[C@H](C(=O)NCC(=O)N[C@@H](CCC(=O)O)C(=O)N[C@@H](CO)C(=O)NCC(=O)N1CCC[C@H]1C(=O)N[C@@H](CC(C)C)C(=O)N[C@@H](CCC(N)=O)C(=O)O)[C@@H](C)O` [Ac-SW-S/E] (Ac-CFLHFGKTGESGPLQ-OH), in assay [1], the Kd turned out to be 1580 ± 200 µM. In turn, `CC(=O)N[C@@H](CS)C(=O)N[C@@H](Cc1ccccc1)C(=O)N[C@@H](CC(C)C)C(=O)N[C@@H](Cc1c[nH]cn1)C(=O)N[C@@H](C)C(=O)NCC(=O)N[C@@H](CCCCN)C(=O)N[C@H](C(=O)NCC(=O)N[C@@H](CO)C(=O)N[C@@H](CO)C(=O)NCC(=O)N1CCC[C@H]1C(=O)N[C@@H](CC(C)C)C(=O)N[C@@H](CCC(N)=O)C(=O)O)[C@@H](C)O` [Ac-SW-F/A] (Ac-CFLHAGKTGSSGPLQ-OH) displayed a Kd in assay [1] of 2100 ± 810 µM. As for `CC(=O)N[C@@H](CS)C(=O)N[C@@H](Cc1ccccc1)C(=O)N[C@@H](CC(C)C)C(=O)N[C@@H](Cc1c[nH]cn1)C(=O)N[C@@H](Cc1ccccc1)C(=O)NCC(=O)N[C@@H](CCCCN)C(=O)N[C@@H](CCC(=O)O)C(=O)NCC(=O)N[C@@H](CCC(=O)O)C(=O)N[C@@H](CO)C(=O)NCC(=O)N1CCC[C@H]1C(=O)N[C@@H](CC(C)C)C(=O)N[C@@H](CCC(N)=O)C(=O)O` [Ac-SW-TS/EE] (Ac-CFLHFGKEGESGPLQ-OH), the Kd in assay [1] was determined as 3530 ± 1200 µM. With “S100A10-AnxA2Nter fusion protein [S100A10(1–92)-ENLYFQGD linker-AnxA2 peptide (1–13)]”, the equilibrium dissociation constant (Kd) with Ac-^15N-F454G458G461-SW turned out to be 460 µM. Consider 453-HFGKTGSSGPLQ-464 [^15N-SW-12], for which the “chemical shift perturbation of peptide on titration with AnxA2” value with AnxA2 is on record as “no chemical shift perturbation”. In the case of `CC(=O)N[C@@H](CS)C(=O)N[C@@H](Cc1ccccc1)C(=O)N[C@@H](CC(C)C)C(=O)N[C@@H](Cc1c[nH]cn1)C(=O)N[C@@H](Cc1ccccc1)C(=O)NCC(=O)N[C@@H](CCCCN)C(=O)N[C@@H](CCC(=O)O)C(=O)NCC(=O)N[C@@H](CO)C(=O)N[C@@H](CO)C(=O)NCC(=O)N1CCC[C@H]1C(=O)N[C@@H](CC(C)C)C(=O)N[C@@H](CCC(N)=O)C(=O)O` [Ac-SW-T/E] (Ac-CFLHFGKEGSSGPLQ-OH), the Kd in assay [1] came to 2330 ± 390 µM.

In turn, {DOTA}-GFLHFGKTGSSGPLQ (also: N-terminal DOTA chelated with Y3+) [Y-DOTA-SW] displayed a Kd in assay [2] of 1070 µM. Take Ac-CFLHFGKEGSSGPLQ [Ac-SW-T/E]: the Kd in assay [2] turned out to be 2330 µM. In assay [2], Ac-CFLHFGKEGESGPLQ [Ac-SW-TS/EE] showed a dissociation constant (Kd) of 3530 µM. Same read-out and setting: in the case of Ac-CFLHAGKTGSSGPLQ [Ac-SW-F/A] it was 2100 µM; in that of Ac-CFLHFGKTGESGPLQ [Ac-SW-S/E], 1580 µM. Same read-out and setting: with Ac-CFLHFGKTGRASDQR [Ac-LW, CEACAM1 long form 15 amino acid peptide] the figure was 1220 µM. With Ac-CFLHFGKTGSSGPLQ [Ac-SW, CEACAM1 short form 15 amino acid peptide], the dissociation constant Kd in assay [2] came to 880 µM. The stoichiometry N in assay [2] (scale: peptides per S100A10-AnxA2Nter fusion dimer) came to 2.
